# Assay results from different studies.
# Compare with care: the assays were run in different laboratories.
# Organism: Bacillus cereus
Compound,read-out,technique,strain,measurement,result
O=C(O)CN1C(=O)/C(=C/c2c3ccccc3c(-c3ccc(N(c4ccccc4)c4ccccc4)cc3)c3ccccc23)SC1=S,microbial killing,broth dilution,ATCC10876,MBC,> 1000 µg/mL
CN[C@H](CC(C)C)C(=O)N[C@H]1C(=O)N[C@@H](CC(N)=O)C(=O)N[C@H]2C(=O)N[C@H]3C(=O)N[C@H](C(=O)N[C@H](C(=O)O)c4cc(O)cc(O)c4-c4cc3ccc4O)[C@H](O)c3ccc(c(Cl)c3)Oc3cc2cc(c3O[C@@H]2O[C@H](CO)[C@@H](O)[C@H](O)[C@H]2O[C@H]2C[C@](C)(N)[C@H](O)[C@H](C)O2)Oc2ccc(cc2Cl)[C@H]1O,microbial growth,broth dilution,ATCC13061,MIC,1 µg/mL
O=C(O)CN1C(=O)/C(=C/c2ccc(-c3ccc(N(c4ccccc4)c4ccccc4)cc3)c3ccccc23)NC1=S,microbial growth,broth dilution,ATCC10876,MIC,> 1000 µg/mL
O=C(Nc1ccc(S(=O)(=O)c2nccs2)cc1)c1cc(N=Nc2nccs2)ccc1O,microbial growth,broth dilution,,MIC,200 µg/mL
O=C1NC(=S)S/C1=C\c1ccc(-c2ccc(N(c3ccccc3)c3ccccc3)cc2)cc1,microbial killing,broth dilution,ATCC10876,MBC,> 1000 µg/mL
CO[C@H]1O[C@H](COC(c2ccccc2)(c2ccccc2)c2ccccc2)[C@@H](OC(=O)c2ccc(C(C)(C)C)cc2)[C@H](OC(=O)c2ccc(C(C)(C)C)cc2)[C@H]1OC(=O)c1ccc(C(C)(C)C)cc1,microbial growth,broth dilution,,MIC,0.75 µg/mL
CC(=O)NC[C@H]1CN(c2ccc(N3CCOCC3)c(F)c2)C(=O)O1,microbial growth,broth dilution,ATCC13061,MIC,1 µg/mL
CNC(=O)[C@@H](C)[C@H]1C(=O)/C(=C(O)/C=C/C(C)=C/[C@@H](C)[C@H]2O[C@@]3(C)O[C@H](C=C[C@@]34CO4)[C@@H]2C)C(=O)N1[C@@H]1CC[C@H](O)[C@H](C)O1,microbial growth,,,MIC,> 100 µM
Nc1ccc(-c2nc(-c3ccc(Oc4ccc(C(F)(F)F)cc4)cc3)no2)cc1,microbial growth,broth dilution,ATCC13061,MIC,4 µg/mL
O=C(O)c1cn(C2CC2)c2cc(N3CCNCC3)c(F)cc2c1=O,microbial growth,,,MIC,1.56 µM
